In publication PMC6863157 (Investigational new drugs, 2016):

Assays:
[1] = test system: patients with advanced solid tumors; assay: Phase Ia dose escalation/expansion: safety, DLT, MTD, adverse events; settings: oral once daily
[2] = test system: phosphorylation of ERK1/2 in cell lines harboring KRAS or BRAF mutations; settings: cited from earlier work
advanced solid tumors = assay: Tumor response by RECIST; assay type: in vivo, human; settings: for partial responses (PRs): melanoma patients
How it was run: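 Oral test compound was given once daily at 60 mg (21/7) or 100 mg (14/14) in 28-day cycles. Patients with measurable lesions had CT at screening and about every 8 weeks, assessed by RECIST. CR/PR was confirmed 4 weeks after first documentation. Archival tissue was typed for BRAF V600, NRAS Q61 and KRAS G12/13 mutations. Responses were summarized as frequency counts and percentages.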

[3] = test system: patients with advanced solid tumors; settings: in vivo
[4] = test system: RAS- or RAF-mutant FDG-PET-avid tumors; assay: FDG-PET pharmacodynamic; assay type: in vivo, human; settings: Cycle 1 Day 10–14 (on drug); 60-mg (21/7) MTD; 8 of 17
Plasma pharmacokinetics = assay type: in vivo, human; settings: for half-life: human, plasma; for CL/F apparent plasma clearance: steady state, geometric mean (%CV)
How it was run: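 Advanced solid tumor patients took oral test compound capsules once daily on 21-day on/7-day off or 14-day on/14-day off schedules in 28-day cycles. Serial plasma was sampled after the first dose (Day 1) and last dose (Day 21 or 14) of Cycle 1, plus pre-dose on Day 1 of later cycles. Analysis was by validated LC-MS/MS with noncompartmental analysis. Racc = Day 21 AUC0–24/Day 1 AUC0–24.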

## O=C(c1ccc(F)c(F)c1Nc1ccc(I)cc1F)N1CC(O)([C@@H]2CCCCN2)C1 [cobimetinib]
[1]; 14/14 dosing schedule
  maximum tolerated dose (MTD): 100 mg
[1]; 21/7 dosing schedule
  maximum tolerated dose (MTD): 60 mg
[2]
  effect on ERK1/2 phosphorylation: inhibits the phosphorylation of ERK1/2
Advanced solid tumors; 28 patients with KRAS-mutant colorectal cancer
  RECIST responses: no responses
Advanced solid tumors; all tumor types
  patients with prolonged stable disease (SD) of five months or greater: five
Advanced solid tumors; 60 mg on the 21/7 dosing schedule
  partial responses (PRs): three
Advanced solid tumors; 100 mg 14/14 dosing schedule
  partial responses (PRs): three
Advanced solid tumors; patient with adenoid cystic carcinoma
  duration of stable disease: 7 months
Advanced solid tumors; patient with carcinoid
  duration of stable disease: ≥ 47 months
Advanced solid tumors; patient with esophageal tumor
  duration of stable disease: 6 months
Advanced solid tumors; patient with non-small cell lung cancer
  duration of stable disease: 13 months
Advanced solid tumors; seven responders, range 42–721+ days
  median time on cobimetinib of responders: 280 days
[3]; human
  incidence of edema: 34%
  incidence of treatment-related rash: 54%
  median onset of rash: 12 days
  median rash duration: 20 days
  patients with Grade ≥ 2 central serous retinopathy (CSR): 5%
  patients with at least one SAE, regardless of causality: 42%
  patients with at least one treatment-related AE: 90%
  patients with dose reductions due to treatment-related rash: 4%
  patients with gastrointestinal disorder SAEs, regardless of causality: 14%
  patients with treatment-related AEs that led to dose reductions or interruption: 25%
  treatment-related AEs that were Grade 1–2: 72%
  treatment-related rash that was Grade 1 or 2: 94%
[3]
  patients who experienced DLTs: four
  retinal vein occlusion: no reports
  reversibility of visual adverse events: reversible and resolved within one week
  symptomatic decreases in LVEF: No events
[4]
  FDG-PET metabolic response rate: 47%
Plasma pharmacokinetics; from 0.05 mg/kg (approximately 3.5 mg for a 70-kg adult) to 100 mg
  exposure vs dose: dose-proportional
Plasma pharmacokinetics; oral, 100 mg, t1/2 elimination half-life, 100 mg (14/14), geometric mean (range), n 13
  half-life: 54 h
Plasma pharmacokinetics; oral, mean terminal half-life, across all doses
  half-life: 49 h
Plasma pharmacokinetics; oral, terminal half-life, range, across all doses
  half-life: 23 to 80 h
Plasma pharmacokinetics; oral, all cohorts
  median tmax: one to three
Plasma pharmacokinetics; 60 mg (21/7), n 37
  CL/F apparent plasma clearance: 13.8 (61) L/h
Plasma pharmacokinetics; 100 mg (14/14), n 18
  CL/F apparent plasma clearance: 14.8 (92) L/h
